Assay results published in ChEMBL document CHEMBL4184322, “Coupling of an Acyl Migration Prodrug Strategy with Bio-activation To Improve Oral Delivery of the HIV-1 Protease Inhibitor Atazanavir” (J Med Chem, 2018).

Tests used:
[1] = Solubility of the compound in phosphate buffer at pH 6.5 at 25 degC by UPLC method; format: physicochemical
Rattus norvegicus [2] = assay: (§1) Tmax in Sprague-Dawley rat assessed as (2S,3S)-3-Amino-1-(2-((S)-2-((methoxycarbonyl)amino)-3,3-dimethylbutanoyl)-1-(4-(pyridin-2-yl)benzyl)hydrazinyl)4-phenylbutan-2-yl (S)-2-((Methoxycarbonyl)amino)-3,3-dimethylbutanoate Dihydrochloride at 3 mg/kg, po equiv of atazanavir after 0.25 to 24 hrs by UPLC/MS/MS method; format: ADME, organism-based; settings: in vivo
[3] = Half life of the compound in phosphate buffer at pH 6.5 at 37 degC after 24 hrs by UPLC method; format: physicochemical
Rattus norvegicus [4] = assay: as §1, with “AUClast” for “Tmax”; format: ADME, organism-based; set-up: time lower 0.25 hr, dose 3 mg/kg, time upper 24 hr, route oral; settings: in vivo
[5] = Half life of the compound in 0.1 N aqueous HCl at pH 1 at 37 degC after 24 hrs by UPLC method; format: physicochemical
Rattus norvegicus [6] = assay: Oral bioavailability in Sprague-Dawley rat assessed as atazanavir at 3 mg/kg equiv of atazanavir after 0.25 to 24 hrs by UPLC/MS/MS method relative to atazanavir; format: ADME, organism-based; settings: in vivo
[7] = Solubility of the compound in acetate buffer at pH 4 at 25 degC by UPLC method; format: physicochemical
Rattus norvegicus [8] = assay: Cmax in Sprague-Dawley rat assessed as atazanavir at 3 mg/kg, po equiv of atazanavir after 0.25 to 24 hrs by UPLC/MS/MS method; format: ADME, organism-based; set-up: dose 3 mg/kg, route oral; settings: in vivo
Rattus norvegicus [9] = assay: as §1, with “Trough concentration” for “Tmax”, “at” for “after 0.25 to”; format: ADME, organism-based; settings: in vivo, read-out: Cmin
Rattus norvegicus [10] = assay: Tmax in Sprague-Dawley rat assessed as atazanavir at 3 mg/kg, po equiv of atazanavir after 0.25 to 24 hrs by UPLC/MS/MS method; format: ADME, organism-based; settings: in vivo
[11] = Half life in rat whole blood at 1 uM after 5 to 90 mins by UPLC-MS/MS method; format: ADME, tissue-based
Rattus norvegicus [12] = assay: Trough concentration in Sprague-Dawley rat assessed as atazanavir at 3 mg/kg, po equiv of atazanavir at 24 hrs by UPLC/MS/MS method; format: ADME, organism-based; settings: in vivo; for concentration: read-out: Cmin; for Cmin: BLD = below limit of detection
Rattus norvegicus [13] = assay: AUClast in Sprague-Dawley rat assessed as atazanavir at 3 mg/kg, po equiv of atazanavir after 0.25 to 24 hrs by UPLC/MS/MS method; format: ADME, organism-based; set-up: time upper 24 hr, dose 3 mg/kg, time lower 0.25 hr, route oral; settings: in vivo
Rattus norvegicus [14] = assay: AUC (0 to 24 hrs) in famotidine treated Sprague-Dawley rat assessed as atazanavir at 10 mg/kg, po equiv of atazanavir by UPLC/MS/MS method; format: ADME, organism-based; set-up: time < 24 hr, dose 10 mg/kg, route oral; settings: in vivo
How it was run: (§2)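 Rat gastric pH model. Gastric pH was modulated by pretreatment with either pentagastrin or famotidine. Dosing was oral as a suspension in 0.5% methyl cellulose / 99.5% water, with parent AUC0–24 h determined in each arm.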

[15] = Apparent permeability across apical to basolateral side in human Caco2 cells; format: ADME, cell-based; settings: Caco-2
[16] = Efflux ratio of apparent permeability across basolateral to apical over apical to basolateral side in human Caco2 cells; format: ADME, cell-based; settings: Caco-2
Rattus norvegicus [17] = assay: AUC (0 to 24 hrs) in Sprague-Dawley rat assessed as atazanavir at 10 mg/kg, po equiv of atazanavir by UPLC/MS/MS method; format: ADME, organism-based; set-up: time < 24 hr, dose 10 mg/kg, route oral; settings: in vivo
[18] = Half life in rat hepatocytes at 1 uM after 5 to 120 mins by UPLC-MS/MS method; format: ADME, cell-based, Hepatocyte
[19] = Half life of the compound in acetate buffer at pH 4 at 37 degC after 24 hrs by UPLC method; format: physicochemical
Rattus norvegicus [20] = assay: Ratio of AUClast in Sprague-Dawley rat at 3 mg/kg, po equiv of atazanavir to AUC in Sprague-Dawley rat assessed as atazanavir at 3 mg/kg, po equiv of atazanavir; format: ADME, organism-based; settings: in vivo
[21] = Apparent permeability across basolateral to apical side in human Caco2 cells; format: ADME, cell-based; settings: Caco-2
[22] = Solubility of the compound in 0.1 N aqueous HCl at pH 1 at 25 degC by UPLC method; format: physicochemical
Rattus norvegicus [23] = assay: as §1, with “Cmax” for “Tmax”; format: ADME, organism-based; set-up: dose 3 mg/kg, route oral; settings: in vivo
Rattus norvegicus [24] = assay: AUC (0 to 24 hrs) in pentagastrin treated Sprague-Dawley rat assessed as atazanavir at 10 mg/kg, po equiv of atazanavir by UPLC/MS/MS method; format: ADME, organism-based; set-up: dose 10 mg/kg, time < 24 hr, route oral; settings: in vivo; how it was run: as §2
Rattus norvegicus [25] = assay: Oral bioavailability in Sprague-Dawley rat assessed as atazanavir at 3 mg/kg equiv of atazanavir after 0.25 to 24 hrs by UPLC/MS/MS method; format: ADME, organism-based; settings: in vivo
[26] = Half life of the compound in phosphate buffer at pH 7.4 at 37 degC after 24 hrs by UPLC method; format: physicochemical

| Structure (SMILES) | solubility [1] [µg/mL] | half-life [3] [h] | half-life [5] [h] | F (Rattus norvegicus [6]) [%] | solubility [7] [µg/mL] | Cmax (Rattus norvegicus [8]) [nM] | Tmax (Rattus norvegicus [10]) [h] | half-life at 1 µM [11] [h] | concentration (Rattus norvegicus [12]) [nM] | AUClast (Rattus norvegicus [13]) [µM·h] | Papp A→B [15] [×10⁻⁶ cm/s] | efflux ratio [16] | half-life at 1 µM [18] [h] | half-life [19] [h] | Ratio AUC (Rattus norvegicus [20]) | Papp B→A [21] [×10⁻⁶ cm/s] | solubility [22] [µg/mL] | Cmin (Rattus norvegicus [12]) | also measured |
| --- | --- | --- | --- | --- | --- | --- | --- | --- | --- | --- | --- | --- | --- | --- | --- | --- | --- | --- | --- |
| COC(=O)N[C@H](C(=O)NN(Cc1ccc(-c2ccccn2)cc1)C[C@H](OC(=O)[C@@H](NC(=O)OC)C(C)(C)C)[C@H](Cc1ccccc1)NC(=O)OC(OC(=O)[C@@H](N)C(C)C)C(C)C)C(C)(C)C.Cl.Cl (some centres not stated) | 10 | 108 | > 500 | 75.3 | 120 | 310 | 1.7 | > 2 | 4.5 | 1.446 | < 1.5 | > 8 | 0.933 | > 500 | 3.4 | 11.4 | > 1100 | – | Tmax (Rattus norvegicus [2]): 1.7 h; AUClast (Rattus norvegicus [4]): 0.579 µM·h; concentration (Rattus norvegicus [9]): 2 nM; AUC (Rattus norvegicus [14]): 1.275 µM·h; AUC (Rattus norvegicus [17]): 2.093 µM·h; Cmax (Rattus norvegicus [23]): 124 nM; AUC (Rattus norvegicus [24]): 1.332 µM·h |
| COC(=O)N[C@H](C(=O)N[C@@H](Cc1ccccc1)[C@H](CN(Cc1ccc(-c2ccccn2)cc1)NC(=O)[C@@H](NC(=O)OC)C(C)(C)C)OC(=O)[C@@H](N)C(C)C)C(C)(C)C.Cl.Cl | – | – | – | – | – | 10 | – | – | – | – | – | – | – | – | – | – | – | Bld | F (Rattus norvegicus [25]): 2.2% |
| COC(=O)N[C@H](C(=O)NN(Cc1ccc(-c2ccccn2)cc1)C[C@H](OC(=O)[C@@H](NC(=O)OC)C(C)(C)C)[C@H](Cc1ccccc1)NC(=O)OC(OC(=O)[C@H](N)C(C)C)C(C)C)C(C)(C)C.Cl.Cl (some centres not stated) | 27 | 215 | > 500 | 8.7 | > 1430 | 37 | 2.3 | > 2 | 0.3 | 0.167 | < 1.5 | > 5 | 0.883 | > 500 | 50.5 | 7.3 | > 500 | – | – |
| COC(=O)N[C@H](C(=O)NN(Cc1ccc(-c2ccccn2)cc1)C[C@H](OC(=O)[C@@H](NC(=O)OC)C(C)(C)C)[C@H](Cc1ccccc1)NC(=O)OCOC(=O)[C@@H](N)C(C)C)C(C)(C)C.Cl.Cl | – | 6.6 | > 500 | 4.3 | > 1500 | 56 | 0.4 | 0.333 | – | 0.083 | – | – | < 0.0833 | 334 | – | – | > 1800 | Bld | half-life [26]: 1.8 h |
